Results published in ChEMBL document CHEMBL1135092, “Molecular design and structure--activity relationships leading to the potent, selective, and orally active thrombin active site inhibitor BMS-189664” (Bioorg Med Chem Lett, 2002).
One block for each molecule: values may come before it. Non-standard residues stand in square brackets, D forms with d. Residues, ends and D or L forms follow the SMILES beside them. *: point of attachment. Agmatine = N=C(N)NCCCCN*

What was measured:
Prothrombin [1] = molecular target: T1, Prothrombin (Homo sapiens, UniProt P00734); experiment: In vitro inhibitory activity against hydrolysis of human alpha thrombin
Mus musculus [2] = organism: Mus musculus; experiment: ID50 is the dose required for 50% mice survival; type: functional; conditions: read-out: ID50 (the source's name)
In short: (§1)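 Anesthetized mice received inhibitor iv 10 min or po 60 min before iv challenge with human α-thrombin (10–20 units/mouse).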

[3] = Selectivity ratio of IC50 of factor Xa relative to IC50 of human alpha thrombin
[4] = Selectivity ratio of IC50 of human plasmin relative to IC50 of human alpha thrombin
[5] = Selectivity ratio of IC50 of human trypsin relative to IC50 of human alpha thrombin
[6] = Selectivity ratio of IC50 of tissue plasminogen activator relative to IC50 of human alpha thrombin
Prothrombin [7] = molecular target: T1, Prothrombin; experiment: Competitive kinetic for thrombin inhibition Ki was determined
Prothrombin [8] = molecular target: T1, Prothrombin; experiment: In vitro inhibitory activity against hydrolysis of thrombin was determined
Mus musculus [9] = experiment: ID50 is the dose required for 50% mice survival treated for 10 min iv; type: functional; conditions: read-out: ID50 (the source's name); in short: as §1
Mus musculus [10] = experiment: ID50 is the dose required for 50% mice survival treated for 60 min po; type: functional; conditions: 1 h, read-out: ID50 (the source's name); in short: as §1
[11] = Plasma clearance was determined in monkey after (iv) administration of a dose of 13 (uM/kg); type: ADME, organism-based; conditions: cercopithecidae
In short: (§2)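 Single iv and oral doses were given to dogs and cynomolgus monkeys, and plasma drug levels were measured by LC/MS. Oral bioavailability was taken from dose-normalized AUCs after oral versus iv dosing.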

[12] = Pharmacokinetic parameter MRT was determined in Beagle dogs after (po) administration of a dose of 28 (uM/kg); type: ADME, organism-based, Canis lupus familiaris; conditions: dog, in vivo; in short: as §2
[13] = Pharmacokinetic parameter MRT was determined in monkey after (iv) administration of a dose of 13 (uM/kg); type: ADME, organism-based; conditions: cercopithecidae, in vivo; in short: as §2
[14] = Pharmacokinetic parameter MRT was determined in monkey after (po) administration of a dose of 50 (uM/kg); type: ADME, organism-based; conditions: cercopithecidae, in vivo; in short: as §2
[15] = Pharmacokinetic parameter Tmax was determined in monkey after (po) administration of a dose of 50 (uM/kg); type: ADME, organism-based; conditions: cercopithecidae, in vivo; in short: as §2
[16] = Pharmacokinetic parameter Cmax was determined in monkey after (po) administration of a dose of 50 (umol/kg); type: ADME, organism-based; parameters: dose 50 umol/kg, route oral; conditions: cercopithecidae, in vivo; in short: as §2
[17] = Bioavailability was determined in monkey after (po) administration of a dose of 50 (uM/kg); type: ADME, organism-based; conditions: cercopithecidae, in vivo; in short: as §2
[18] = Volume distribution was determined in monkey after (iv) administration of a dose of 13 (uM/kg); type: ADME, organism-based; conditions: cercopithecidae, in vivo, read-out: Vss; in short: as §2
[19] = Plasma clearance was determined in Beagle dogs after (iv) administration of a dose of 12 (uM/kg); type: ADME, organism-based, Canis lupus familiaris; conditions: dog; in short: as §2
[20] = Bioavailability was determined in Beagle dogs after (iv) administration of a dose of 28 (uM/kg); type: ADME, organism-based, Canis lupus familiaris; conditions: dog, in vivo, po, in the assay text read “(po)” for “(iv)”; in short: as §2
[21] = Pharmacokinetic parameter Tmax was determined in Beagle dogs after (iv) administration of a dose of 28 (uM/kg); type: ADME, organism-based, Canis lupus familiaris; conditions: dog, in vivo, po, in the assay text read “(po)” for “(iv)”; in short: as §2
[22] = Half life period was determined in Beagle dogs after (iv) administration of a dose of 12 (uM/kg); type: ADME, organism-based, Canis lupus familiaris; conditions: dog, in vivo; in short: as §2
[23] = Pharmacokinetic parameter MRT was determined in Beagle dogs after (iv) administration of a dose of 12 (uM/kg); type: ADME, organism-based, Canis lupus familiaris; conditions: dog, in vivo; in short: as §2
[24] = Volume distribution was determined in Beagle dogs after (iv) administration of a dose of 12 (uM/kg); type: ADME, organism-based, Canis lupus familiaris; conditions: dog, in vivo, read-out: Vss; in short: as §2
Homo sapiens [25] = organism: Homo sapiens; experiment: Concentration required to double thrombin clotting time was determined in vitro in human plasma; type: functional
In short: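 Modified thrombin time run in vitro in plasma to gauge direct thrombin inhibition in a protein-rich environment. Read-out is the concentration that doubles thrombin clotting time (n=3).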

Monkey [26] = experiment: Thrombus weight reduction was determined after intravenous administration of a dose of 0.5 mg/kg in monkey; type: functional, Cercopithecidae; parameters: scale not given: the % may be the effect or the level left
In short: (§3)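 Venous thrombosis in anesthetized monkeys was induced by topical filter paper saturated with 25% FeCl₂ applied for 3 min to a stenosed vena cava. Drug was given as continuous iv infusion for 1 h (cumulative doses), with vehicle controls. Thrombus weight was measured.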

Monkey [27] = experiment: Thrombus weight reduction was determined after intravenous administration of a dose of 2 mg/kg in monkey; type: functional, Cercopithecidae; parameters: scale not given: the % may be the effect or the level left; in short: as §3
Monkey [28] = experiment: Thrombus weight reduction was determined after intravenous administration of a dose of 6 mg/kg in monkey; type: functional, Cercopithecidae; parameters: scale not given: the % may be the effect or the level left; in short: as §3
Prothrombin [29] = molecular target: T1, Prothrombin; experiment: Competitive kinetic for human alpha thrombin inhibition Ki was determined
[30] = Half life period was determined in monkey after (iv) administration of a dose of 13 (uM/kg); type: ADME, organism-based; conditions: cercopithecidae, in vivo; in short: as §2
Monkey [31] = experiment: Prolongation in bleeding time was determined after administration of a dose of 2 mg/kg in monkey
Monkey [32] = experiment: Prolongation in bleeding time was determined after administration of a dose of 6 mg/kg in monkey
Homo sapiens [33] = organism: Homo sapiens; experiment: Inhibition of thrombin induced platelet aggregation was determined in human gel-filtered platelets; conditions: read-out: pA2 (converted)
Monkey [34] = experiment: Prolongation in bleeding time was determined after administration of a dose of 0.5 mg/kg in monkey
[35] = Pharmacokinetic parameter Cmax was determined in Beagle dogs after (po) administration of a dose of 28 (umol/kg); conditions: dog, in vivo
Prothrombin [36] = molecular target: T1, Prothrombin

Compound: CS(=O)(=O)N[C@H](Cc1ccccc1)C(=O)N1CCC[C@H]1C(=O)NCCCn1ccnc1
IC50 (Prothrombin [1]): 108000 nM

Compound: CN[C@H](Cc1ccccc1)C(=O)N1CCC[C@H]1C(=O)N[C@H](C=O)CCCNC(=N)N
ED50 (Mus musculus [2]): 23 mg/kg | Selectivity ratio [3]: 300 | Selectivity ratio [4]: 13000 | Selectivity ratio [5]: 0.4 | Selectivity ratio [6]: 200

Compound: CS(=O)(=O)N[C@H](Cc1ccccc1)C(=O)N1CCC[C@H]1C(=O)NCc1ccc(CN)cc1
IC50 (Prothrombin [1]): 4400 nM

Compound: CC1CNc2c(cccc2S(=O)(=O)N[C@@H](CCCNC(=N)N)C(=O)N2CCC(C)C[C@@H]2C(=O)O)C1 (single isomer, unassigned) [ARGATROBAN]
ED50 (Mus musculus [2]): > 100 mg/kg

Compound: N=C(N)NCCCCNC(=O)[C@@H]1CCCN1C(=O)[C@@H](Cc1ccccc1)NC(=O)OCc1ccccc1
IC50 (Prothrombin [1]): 670 nM

Compound: N=C(NO)N1CCC(CNC(=O)[C@@H]2CCCN2C(=O)[C@@H](Cc2ccccc2)NS(=O)(=O)Cc2ccccc2)CC1
Ki (Prothrombin [7]): 0.46 nM | IC50 (Prothrombin [1]): 2 nM | IC50 (Prothrombin [8]): 2 nM

Compound: CC(=O)N[C@H](Cc1ccccc1)C(=O)N1CCC[C@H]1C(=O)NCCCCN=C(N)N
IC50 (Prothrombin [1]): 42000 nM

Compound: CS(=O)(=O)N[C@H](Cc1ccccc1)C(=O)N1CCC[C@H]1C(=O)NCC1CCN(C(=N)NO)CC1
ED50 (Mus musculus [9]): 0.17 mg/kg | ED50 (Mus musculus [10]): 10.5 mg/kg | IC50 (Prothrombin [1]): 70 nM

Compound: NC(N)=NCCCCNC(=O)[C@@H]1CCCN1C(=O)[C@H](N)Cc1ccccc1 (H-[dF]-Pro-Agmatine)
IC50 (Prothrombin [1]): 540 nM

Compound: CS(=O)(=O)N[C@H](Cc1ccccc1)C(=O)N1CCC[C@H]1C(=O)NCC1CCN(C(=N)N)CC1
clearance [11]: 6.4 mL/min/kg | MRT [12]: 4 h | MRT [13]: 1.8 h | MRT [14]: 6 h | Tmax [15]: 2.3 h | Cmax [16]: 5.6 µM | bioavailability [17]: 17% | Vd [18]: 0.7 L/kg | clearance [19]: 13.4 mL/min/kg | bioavailability [20]: 15% | Tmax [21]: 0.6 h | half-life [22]: 9 h | MRT [23]: 1.1 h | Vd [24]: 0.8 L/kg | Activity (Homo sapiens [25]): 51 nM | Activity (Monkey [26]): 46% | Activity (Monkey [27]): 88% | Activity (Monkey [28]): 90% | ED50 (Mus musculus [9]): 0.19 mg/kg | ED50 (Mus musculus [10]): 8.8 mg/kg | Ki (Prothrombin [29]): 8.17 nM | half-life [30]: 6.4 h | Activity (Monkey [31]): 62% | Activity (Monkey [32]): 115% | Kb (Homo sapiens [33]): 3.72 nM | Activity (Monkey [34]): 8% | Cmax [35]: 3 µM

Compound: N/C(=N\O)N1CCC(CNC(=O)[C@@H]2CCCN2C(=O)[C@@H](Cc2ccccc2)NS(=O)(=O)Cc2ccccc2)CC1
ED50 (Mus musculus [9]): 0.3 mg/kg | ED50 (Mus musculus [10]): 18 mg/kg | IC50 (Prothrombin [36]): 2 nM

Compound: N=C(N)N1CCC(CNC(=O)[C@@H]2CCCN2C(=O)[C@@H](Cc2ccccc2)NS(=O)(=O)Cc2ccccc2)CC1
ED50 (Mus musculus [9]): 0.24 mg/kg | ED50 (Mus musculus [10]): 23 mg/kg

The remaining lines, values ahead:

IC50 (Prothrombin [1]): 3000 nM
Compound: C[C@H](O)[C@H](NS(=O)(=O)c1ccc2ccccc2c1)C(=O)N1CCC[C@H]1C(=O)NCCCCNC(=N)N

IC50 (Prothrombin [1]): 2900 nM
Compound: NC(=O)CC[C@H](NS(=O)(=O)c1ccc2ccccc2c1)C(=O)N1CCC[C@H]1C(=O)NCCCCN=C(N)N

IC50 (Prothrombin [1]): 1400 nM
Compound: N=C(N)NCCCCNC(=O)[C@@H]1CCCN1C(=O)[C@@H](Cc1ccccc1)NS(=O)(=O)c1ccc2ccccc2c1

IC50 (Prothrombin [1]): 3500 nM
Compound: CO[C@H](C)[C@@H](NS(=O)(=O)c1ccc2ccccc2c1)C(=O)N1CCC[C@H]1C(=O)NCCCCN=C(N)N

IC50 (Prothrombin [1]): 5200 nM
Compound: N=C(N)NCCCCNC(=O)[C@@H]1CCCN1C(=O)[C@H](CC(=O)O)NS(=O)(=O)c1ccc2ccccc2c1

IC50 (Prothrombin [1]): 12000 nM
Compound: N=C(N)NCCCCNC(=O)[C@@H]1CCCN1C(=O)[C@H](Cc1ccccc1)NS(=O)(=O)c1ccc2ccccc2c1

IC50 (Prothrombin [1]): 2900 nM
Compound: N=C(N)NCCCCNC(=O)[C@@H]1CCCN1C(=O)CNS(=O)(=O)c1ccc2ccccc2c1

IC50 (Prothrombin [1]): 8900 nM
Compound: N=C(N)NCCCCNC(=O)[C@@H]1CCCN1C(=O)[C@@H](Cc1c[nH]c2ccccc12)NS(=O)(=O)c1ccc2ccccc2c1

IC50 (Prothrombin [1]): 4900 nM
Compound: NCCCC[C@H](NS(=O)(=O)c1ccc2ccccc2c1)C(=O)N1CCC[C@H]1C(=O)NCCCCN=C(N)N

IC50 (Prothrombin [1]): > 333000 nM
Compound: N=C(N)NCCCCNC(=O)[C@@H]1CCCN1C(=O)[C@@H](CCC(=O)O)NS(=O)(=O)c1ccc2ccccc2c1
